UCH37 inh: inhibitors of human UCH37 deubiquitinase, primary screen, biochemical, Ub-AMC cleavage, fluorescence; Ubiquitin carboxyl-terminal hydrolase isozyme L5 (Homo sapiens), Q9Y5K5; purified proteasome/UCH37; inhibition, % (concentration not given with the values); 330,000 compounds, 0.33% hits;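 active means mean inhibition over replicate wells above about 20%, limit read from the data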
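Signal – fluorescence, ex 355 nm, em 460 nm · System – Proteasome-bound UCH37 · Input – 0.15 nM proteasome as dispensed · Timing – 30 min preincubation with enzyme, 25 min cleavage at room temperature · Read-out basis – percent inhibition of cleavage signal versus uninhibited and no-proteasome wells · Medium – Tris-HCl pH 7.4 with ATP-MgCl2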
Fh CTSL1 inh: Fasciola hepatica cathepsin L1 inhibitors, primary screen, counter-screen for PFM18AAP inhibitor project, biochemical, QFRET, fluorogenic peptide substrate. inhibition, % at 5.96 µM. recombinant F. hepatica cathepsin L1, Z-Leu-Arg-MCA fluorescence. 300,000 compounds, 0.49% hits. AID 1906, 2009;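 active means inhibition above the mean of all tested compounds plus 3 SD, set per screening campaign, cut at about 17% in these data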
PAD4 FP inh: human PAD4 inhibitors, primary screen, biochemical, fluorescence polarization, 1536-well format; Protein-arginine deiminase type-4 (Homo sapiens), Q9UM07; AID 485272, 2010; inhibition, % at 6.36 µM; 330,000 compounds, 0.41% hits; recombinant PAD4, RCA probe fluorescence polarization;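 active means percent inhibition above a cutoff equal to the mean of all tested compounds plus 3 SD, cut at about 15% in these data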
Target sequence (Q9UM07 whole entry, looked up): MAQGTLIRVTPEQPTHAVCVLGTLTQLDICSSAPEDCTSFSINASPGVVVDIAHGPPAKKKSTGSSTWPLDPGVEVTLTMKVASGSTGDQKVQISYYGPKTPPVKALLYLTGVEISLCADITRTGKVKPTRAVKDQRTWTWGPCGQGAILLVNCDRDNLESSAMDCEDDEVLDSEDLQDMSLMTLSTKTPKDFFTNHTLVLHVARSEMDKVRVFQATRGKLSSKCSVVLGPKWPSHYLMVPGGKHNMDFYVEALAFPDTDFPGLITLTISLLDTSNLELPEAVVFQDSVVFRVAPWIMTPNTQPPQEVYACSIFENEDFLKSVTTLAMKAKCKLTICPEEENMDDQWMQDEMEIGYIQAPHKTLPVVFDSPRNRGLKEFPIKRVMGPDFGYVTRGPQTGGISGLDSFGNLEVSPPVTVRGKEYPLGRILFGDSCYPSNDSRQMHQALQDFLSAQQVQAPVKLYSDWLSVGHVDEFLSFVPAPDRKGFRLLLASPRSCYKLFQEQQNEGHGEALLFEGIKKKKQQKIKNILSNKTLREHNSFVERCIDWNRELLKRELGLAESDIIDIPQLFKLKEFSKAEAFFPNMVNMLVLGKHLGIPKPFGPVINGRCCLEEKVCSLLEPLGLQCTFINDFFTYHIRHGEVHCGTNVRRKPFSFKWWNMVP
GSTO1 inh: inhibitors of recombinant GSTO1, primary screen, counter-screen for RBBP9 inhibitor project, biochemical, fluorescence polarization | Glutathione S-transferase omega-1 (Homo sapiens), P78417 | activity-based probe fluorescence polarization | inhibition, % at 5.96 µM | 300,000 compounds, 1.1% hits;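 active means inhibition above the campaign mean inhibition plus 3 SD, cut at about 35% in these data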
Apaf1 inhib: inhibitors of human Apaf-1 apoptosome, primary screen, biochemical, DEVD-Rh110 fluorescence, uHTS. Apoptotic protease-activating factor 1 (Homo sapiens), O14727. 330,000 compounds, 0.71% hits. reconstituted apoptosome caspase-3 activity. inhibition, % at 20 µM. AID 489030, 2010; active means inhibition of at least 40% at 20 µM
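Material: reconstituted apoptosome with Apaf-1, cytochrome c, caspase-9, procaspase-3, dATP. Technique: Rh110 fluorescence intensity. Buffer or medium: pH 7.5 Hepes buffer with CHAPS, BSA, DTT. Times: 30 min plus 50 min, RT.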
PP5 primary: PP5 phosphatase inhibitors, primary screen, biochemical, fluorescence. purified PP5c, OMFP substrate fluorescence. inhibition, % at 6.7 µM. 320,000 compounds, 0.18% hits. AID 1987, 2009;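 active means inhibition above the campaign's mean inhibition across all tested compounds plus 3 SD, cut at about 9.5% in these data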
GSTO1 confirm: GSTO1 inhibitor hit confirmation, counter-screen for RBBP9 inhibitor project, biochemical, fluorescence polarization, triplicate; shares compounds with GSTO1 inh; recombinant GSTO1, probe fluorescence polarization; inhibition, % at 5.96 µM; 2,400 compounds, 54% hits;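 active means inhibition above the primary screen's cutoff, its mean inhibition plus 3 SD, cut at about 35% in these data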;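 further: loss of polarization as inhibitors block binding of rhodamine sulfonate ester activity probe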
GSTO1 recomb ABPP: inhibitors of purified human GSTO1, late-stage follow-up, biochemical, gel ABPP, SE-Rh probe, percent inhibition; inhibition, % at 1 µM; shares compounds with GSTO1 inh; AID 463110, 2010; 130 compounds, 30% hits; recombinant GSTO1, gel ABPP SE-Rh probe fluorescence;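 active means inhibition of the enzyme GSTO1 above about 75%, limit read from the data; inactive means inhibition below that limit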
Of the large screens only hits and unclear results are named; the others gave an inactive call (follow-up assays come after a bar, where shown). Sampled rows, rich in hits. Any-hit rate of the full collection: about 2%.

C(=NN(c1ccccc1)c1ccccc1)c1ccc2c(c1)OCO2	none (no result: Fh CTSL1 inh, PAD4 FP inh, GSTO1 inh, Apaf1 inhib, PP5 primary)
Cc1cc(C)c2ccc(C=NO)nc2c1O	none (no result: Fh CTSL1 inh, PAD4 FP inh, GSTO1 inh, Apaf1 inhib, PP5 primary)
O=c1oc2cc(O)ccc2c2oc3cc(O)ccc3c12	GSTO1 inh 39 | GSTO1 confirm 49
O=C1C(Cl)=C(NCCCO)C(=O)c2ccccc21	GSTO1 inh 61.9, Apaf1 inhib 44.7 | GSTO1 confirm inactive
CC(=O)Oc1cc(OC(C)=O)c2c(C)cc(=O)oc2c1	GSTO1 inh 53 | GSTO1 confirm inactive
CCOc1cc(C=N/N=C2/NC(=O)C(CC(=O)O)S2)ccc1OS(=O)(=O)c1ccc(C)cc1 (configuration not stated)	none (no result: Fh CTSL1 inh, PAD4 FP inh, GSTO1 inh, Apaf1 inhib, PP5 primary)
Nc1nnc(CC(=O)N/N=C/c2cc([N+](=O)[O-])cc(Br)c2O)s1	GSTO1 inh 41 (no result: UCH37 inh) | GSTO1 confirm 71
CC(=NNC(=O)CNC(=O)C1COc2ccccc2O1)c1ccc2c(c1)OCCO2 (configuration not stated)	none (no result: Fh CTSL1 inh, PAD4 FP inh, GSTO1 inh, Apaf1 inhib, PP5 primary)
COCCn1cnnc1SCC(=O)c1ccc(S(=O)(=O)N2CCCC2)cc1	GSTO1 inh 61 | GSTO1 confirm 61
Cc1ccc(N2CCN(N=Cc3cccnc3)CC2)cc1	none (no result: Fh CTSL1 inh, PAD4 FP inh, GSTO1 inh, Apaf1 inhib, PP5 primary)
COc1ccc2[nH]c3c(=O)n(CCc4ccccc4)cnc3c2c1	none
C=CCNC(=S)NN=Cc1ccc(-c2ccc(Br)cc2)o1	none (no result: Fh CTSL1 inh, PAD4 FP inh, GSTO1 inh, Apaf1 inhib, PP5 primary)
Cc1ccc(C(=O)NN=c2oc3ccccc3cc2C(N)=O)cc1	none (no result: Fh CTSL1 inh, PAD4 FP inh, GSTO1 inh, Apaf1 inhib, PP5 primary)
CCc1ccc(-c2nc(CCl)cs2)cc1	GSTO1 inh 92 | GSTO1 confirm 98 | GSTO1 recomb ABPP 81
Cc1ccc(C=NNC(=O)CNC(=O)c2ccc(C)c([N+](=O)[O-])c2)o1	none (no result: Fh CTSL1 inh, PAD4 FP inh, GSTO1 inh, Apaf1 inhib, PP5 primary)
CCOC(=O)Cc1csc(NC(=O)NC2(C(F)(F)F)Oc3cc(Cl)c(Cl)cc3O2)n1	GSTO1 inh 44.2 | GSTO1 confirm inactive
COC(=O)c1ccc(C=NOCC(=O)NC2CCCC(C)C2C)cc1 (configuration not stated)	none (no result: Fh CTSL1 inh, PAD4 FP inh, GSTO1 inh, Apaf1 inhib, PP5 primary)
CC(C)=NNC(=O)c1c(O)c2ccccc2[nH]c1=O	GSTO1 inh 42 | GSTO1 confirm inactive
CN=C1CC(C)(C)CC(=O)/C1=C(\O)CCCN1C(=O)c2ccccc2C1=O	none (no result: Fh CTSL1 inh, PAD4 FP inh, GSTO1 inh, Apaf1 inhib, PP5 primary)
CS(=O)(=O)N1CCC(C(=O)Nc2ccccc2Br)CC1	none
Cc1ccc2c(c1)C(=NO)CCS2	none (no result: Fh CTSL1 inh, PAD4 FP inh, GSTO1 inh, Apaf1 inhib, PP5 primary)
CCOC(=O)Cc1csc(NC(=O)NC2(C(F)(F)F)Oc3ccc(Cl)cc3O2)n1 (configuration not stated)	GSTO1 inh 45.4 | GSTO1 confirm inactive
CCOC(=O)c1cccc(NC(=O)/C=C/c2cccc([N+](=O)[O-])c2)c1	none
O=c1c2ccccc2[nH]c2ccc(O)cc12	GSTO1 inh 46 | GSTO1 confirm inactive
COc1ccc(N/N=C(/N=Nc2nc(C)cc(=O)[nH]2)c2ccccc2)cc1	none (no result: UCH37 inh)
Nc1nc2c(s1)CCc1c-2cnn1-c1ccccc1	PAD4 FP inh 40, GSTO1 inh 72, Apaf1 inhib 93 (no result: UCH37 inh) | GSTO1 confirm 71
Cc1cc(C(=O)O)ccc1-n1c(C)ccc1C	GSTO1 inh 46 (no result: UCH37 inh) | GSTO1 confirm inactive
CCOc1ccc2nc(N(CCCN(C)C)C(=O)c3ccc(S(=O)(=O)N4CCCC4)cc3)sc2c1	none
CC(=O)N1CCc2[nH]c3ccc(C)cc3c2C1	Fh CTSL1 inh 51, GSTO1 inh 54 (no result: UCH37 inh) | GSTO1 confirm inactive
